Measurements reported in ChEMBL document CHEMBL1147681, “Identification of a terphenyl derivative that blocks the cell cycle in the G0-G1 phase and induces differentiation in leukemia cells” (J Med Chem, 2006).
Activity calls are given as the source filed them. The calls are words filed in the database; no cut-off is given here.

What was measured:
HL-60 [1] = test: Antiproliferative activity against human HL60 cell line; assay type: functional, cell-based
In short: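 Cell growth inhibition measured by counting cells with an automatic cell counter in sensitive HL60, MDR HL60R and Bcr-Abl-expressing K562 cells. IC50 is the concentration inhibiting 50% of cell growth.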

HL-60 [2] = test: Cell cycle arrest in human HL60 cells by accumulation at G2/M phase at 10 uM; assay type: functional, cell-based
In short: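 HL60 cells exposed for 24 h at 10 µM, stained with propidium iodide, and analysed by flow cytometry for DNA content. Sub-G0-G1 (apoptotic), G0-G1, S and G2-M peaks compared with untreated HL60 cells.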

HL-60 [3] = test: Proapoptotic activity against human HL60 cell line; assay type: functional, cell-based
In short: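 Apoptosis assessed by morphological assay and annexin V test. AC50 is the concentration inducing apoptosis in 50% of cells.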

HL-60 [4] = test: Induction of differentiation of human HL60 cells at 10 uM measured as expression of granulocytic marker CD11c after 4 days; assay type: functional
In short: (§1)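 HL60 cells exposed to 10 µM compound; CD14 (monocytic), CD11b and CD11c (granulocytic) surface expression measured by flow cytometry, as percentage of positive cells versus untreated control. Read-out given as 72 h in text, 4 days in table.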

HL-60 [5] = test: Induction of differentiation of human HL60 cells at 10 uM measured as expression of monocytic marker CD14 after 4 days; assay type: functional; in short: as §1
HL-60 [6] = test: Induction of differentiation of human HL60 cells at 10 uM measured as expression of granulocytic marker CD11b after 4 days; assay type: functional; in short: as §1
HL-60 [7] = test: Cell cycle arrest in human HL60 cells by accumulation at S phase at 30 uM; assay type: functional, cell-based
In short: (§2)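 HL60 cells were stained with propidium iodide and analysed by flow cytometry for sub-G0-G1, G0-G1, S and G2-M peaks against untreated control. Exposures were 50 µM for 8 h or 24 h, 10 µM for 96 h, and 20 or 30 µM for 24 h.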

HL-60 [8] = test: Cell cycle arrest in human HL60 cells by accumulation at G0/G1 phase at 10 uM after 96 hrs; assay type: functional, cell-based; in short: as §2
HL-60 [9] = test: Cell cycle arrest in human HL60 cells by accumulation at G0/G1 phase at 50 uM after 8 hrs; assay type: functional, cell-based; in short: as §2
HL-60 [10] = test: Cell cycle arrest in human HL60 cells by accumulation at G2/M phase at 20 uM; assay type: functional, cell-based; in short: as §2

SMILES	IC50 (HL-60 [1]) [µM]	AC50 (HL-60 [3]) [µM]	other results
COc1ccc(/C=C/c2cc(OC)cc(OC)c2)cc1 [TRISMETHOXYRESVERATROL]	2.5	4	Activity (HL-60 [2]): Active
COc1ccc(-c2ccc(-c3cc(OC)cc(OC)c3)cc2)cc1	75	> 100	–
COc1cc(OC)cc(-c2cccc(-c3ccc(O)cc3)c2)c1	4.8	23	–
Oc1cc(O)cc(-c2ccc3cc(O)ccc3c2)c1	28	48	–
Oc1ccc(/C=C/c2cc(O)cc(O)c2)cc1 [RESVERATROL]	–	–	Activity (HL-60 [4]): 22%; Activity (HL-60 [5]): 23%; Activity (HL-60 [6]): 24%
COc1cc(/C=C/c2cc(OC)c(O)c(OC)c2)cc(OC)c1	20	79	–
COc1cc(/C=C/c2cc(Cl)ccc2O)cc(OC)c1	14	29	–
COc1cc(OC)cc(-c2ccc3cc(OC)ccc3c2)c1	76	91	–
COc1cc(/C=C/c2cc(C(C)(C)C)c(O)c(C(C)(C)C)c2)cc(OC)c1	84	> 100	–
COc1cc(OC)cc(-c2ccccc2-c2ccc(O)cc2)c1	5	10	–
COc1cc(OC)cc(-c2ccc3cc(O)ccc3c2)c1	10	19	–
COc1cc(/C=C/c2cccc(OC)c2O)cc(OC)c1	3.5	15	Activity (HL-60 [7]): Active
CCOc1cc(/C=C/c2cc(OC)cc(OC)c2)ccc1O	11	18	–
COc1cc(/C=C/c2ccc(O)cc2)cc(OC)c1 [PTEROSTILBENE]	–	75	–
Oc1ccc(-c2cccc(-c3cc(O)cc(O)c3)c2)cc1	27	63	–
COc1ccc(-c2ccccc2-c2cc(OC)cc(OC)c2)cc1	7	15	–
COc1cc(OC)cc(-c2ccc(-c3ccc(O)cc3)cc2)c1	2.5	30	–
Oc1ccc(-c2ccc(-c3cc(O)cc(O)c3)cc2)cc1	7	25	Activity (HL-60 [4]): 60%; Activity (HL-60 [8]): Active; Activity (HL-60 [5]): 58%; Activity (HL-60 [6]): 62%; Activity (HL-60 [9]): Active
Oc1ccc(-c2ccccc2-c2cc(O)cc(O)c2)cc1	3.5	9	Activity (HL-60 [10]): Active
COc1ccc(-c2cccc(-c3cc(OC)cc(OC)c3)c2)cc1	50	> 100	–
COc1cc(/C=C/c2ccccc2O)cc(OC)c1	9	35	–
COc1cc(/C=C/c2cccc(O)c2)cc(OC)c1	23	58	–
